Compound activity deposited in PubChem by several laboratories.
Compounds with a hit are over-represented: about 12% of the library has one in this group of screens.
Dynein cargo inh – inhibitors of GR-EGFP nuclear translocation, primary screen, dynein cargo transport inhibitor project, imaging, high-content, 3617.4 mouse cells; hit rate 0.47% among 220,000; test concentration mostly 20 µM; stimulated with dexamethasone, 1 µM; stronger effect = lower value; z-score, hits read low;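 active = plate z-score of nuclear minus cytoplasmic receptor signal below a set negative limit, without overly bright fluorescence or cell loss, cut at about -3.5 in these data, passing the limit was not always enough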;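 note: z-score of nuclear minus cytoplasmic ring GR-EGFP intensity difference per well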
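Schedule: 48 h induction, then 1 h compound, then 30 min agonist, 37 °C. Buffer or medium: tetracycline-free induction medium containing charcoal-stripped FBS. Reagent: 1.0 µM final dexamethasone stimulus. Evaluation: nuclear versus cytoplasmic GR-EGFP signal, averaged per well. Signal: high-content fluorescence imaging after fixation.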
b-catenin transl – modulators of beta-catenin nuclear translocation, primary screen, imaging, HeLa cells, immunofluorescence, high-content; nuclear translocation activity, % at 5 µM; hit rate 0.3% among 190,000; AID 1665, 2009;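 active = nuclear translocation activity above 50% at 5 µM, with a well cell count of 50 or more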;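 note: per-cell ratio of nuclear to cytoplasmic median beta-catenin stain intensity; plate controls were DMSO negative control for no effect and GSK-3 inhibitor IX positive control for full effect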
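test system = HeLa cells, endogenous beta-catenin | dosing = single 5 µM dose plus 0.02–20 µM confirmation series | times = compound treatment 24 h, 37°C, 5% CO2 | technique = beta-catenin immunofluorescence imaging with DAPI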
L major viab – Leishmania major promastigote growth inhibition, primary screen | Leishmania major promastigotes, resazurin fluorescence viability | inhibition, % at 10 µM | hit rate 9% among 200,000; in the data active = inhibition above about 50%;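 note: promastigotes grown with compound for 44 hours at 28 °C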
Autophagy mod – autophagy modulators in MEF cells, primary screen, imaging, high-content, MEF GFP-LC3 | MEF GFP-LC3 puncta imaging; test concentration mostly 10 µM | calls only at 10 µM (by protocol) | hit rate 0.98% among 190,000 | AID 463193, 2010;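 active = percentage of spot-positive cells more than 3 SD above its plate mean, without a fluorescence outlier flag or 80% toxicity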;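 note: spot-positive cell cutoff set from DMSO-treated cells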
MT stabilize HCS – microtubule stabilizers in HeLa cells, primary screen, imaging, high-content imaging; HeLa tubulin immunostaining HCS, 24 h; share of cells brighter than vehicle mean+2SD; % tubulin-high responders, % at 10 µM; hit rate 0.83% among 200,000;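 active = plate Z-score above 3 for both tubulin-high and condensed-nucleus cell shares, with cell loss under 80%, at 10 µM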;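 note: anti alpha tubulin signal scored within the nucleus-defined area of each cell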
CHOP inh – inhibitors of CHOP promoter induction, primary screen, cell-based, unfolded protein response, luciferase reporter | hit rate 3.8% among 220,000 | CHO-K1 CHOP-promoter luciferase, tunicamycin-induced, 15-18 h | inhibition, % at 10 µM;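 active = compounds that reduced the stress-induced luciferase reporter signal by more than about 70% of percent inhibition, limit read from the data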;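 note: 0% = tunicamycin plus vehicle and 100% = wells without tunicamycin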
* hit, by the source's call; i = inactive; / = not tested or not shown; + = active, no number.

SMILES	Dynein cargo inh	b-catenin transl	L major viab	Autophagy mod	MT stabilize HCS	CHOP inh
O=C(c1ccco1)N1CCN(CC(O)COc2ccc3oc4ccccc4c3c2)CC1 (stereo unspecified)	-0.3	-2	85*	i	2	31
COC(=O)c1c(C)nc2nonc2c1N	1.5	0	-1	i	4	2
COc1cnc(SC)nc1Nc1ccc(C#N)cc1	-0.049	0	/	/	/	18
O=C(COc1ccc(NS(=O)(=O)c2ccc(F)cc2)cc1)N1CCOCC1	0.45	-2	1	i	2	-12
COc1cc(/C=C/C(=O)CC(=O)/C=C/c2ccc(O)c(OC)c2)ccc1O	0.27	2	49	i	9	13
COc1ccc(C2=NNC(c3cccnc3)=Nc3ccc(OC)cc32)cc1	-0.52	0	5	i	13*	14
Cc1ccc(NCC(=O)N/N=C/c2ccc(OC(=O)c3ccco3)cc2)cc1	-0.42	0	-6	i	1	-13
Cc1ccc(S(=O)(=O)Nc2nc3ccccc3nc2N2CCN(c3ccccc3F)CC2)cc1	0.55	0	35	i	1	22
COc1ccc(/C=N/n2c(N)nc3ccccc32)cc1OC	1.6	-3	30	i	6	18
O=C1C=C(NCCN2CCOCC2)C(=O)c2cnccc21	-2.3	6	99*	i	23	22
Cc1ccc2c(c1)-c1c(ssc1=S)C(C)(C)N2C(=O)CSC1=NCCS1	-0.53	3	87*	i	3	16
O=C(CNC(=O)c1ccccc1)N/N=C/c1ccc([N+](=O)[O-])s1	-0.48	-5	100*	i	2	-29
Cc1c(C2N3CC4(C)CN2CC(C)(C3)C4=O)c2ccccc2n1C (stereo unspecified)	0.29	-1	-4	i	3	49
CC1CC(C)(C)NC(=S)N1CC(=O)NCc1ccccc1Cl (stereo unspecified)	1.5	-1	77*	i	2	22
CCOC(=O)c1[nH]c2ccc(OC)cc2c1NC(=S)N1CCN(c2ccccc2)CC1	1.1	-2	77*	i	4	-16
Clc1ccc(SCCn2ccnc2)cc1	0.28	-7	-4	i	2	-3
COC(=O)c1[nH]c2c(c1C)C(=O)CC(c1cccs1)C2 (stereo unspecified)	2.1	39	20	+	16*	/
COc1cccc(NC(=O)c2ncc(Cl)c(Cl)c2Cl)c1	-1.3	-1	9	i	2	-11
CCSc1nc(N)c(C#N)c(-c2ccco2)c1C#N	2	2	10	i	2	22
COC(=O)CN1C(=S)N(c2ccc(Cl)cc2)C(=O)C1CC(=O)Nc1ccc(Cl)cc1 (stereo unspecified)	0.41	-2	-2	i	2	91*
CCOc1ccc2[nH]c(=O)c(C(c3nnnn3C3CCCCC3)N3CCN(C)CC3)cc2c1 (stereo unspecified)	0.15	-4	-5	+	2	1
O=C(NNC(=S)NCCc1ccccc1)c1ccc(Br)s1	0.38	-2	0	i	3	18
COCc1[nH]nc2c1C(c1sccc1C)C(C#N)=C(N)O2 (stereo unspecified)	3.4	-1	72*	i	5	11
Cn1c(=O)c2ncn(CC(=O)O)c2n(C)c1=O	0.084	-2	/	/	/	7
COc1ccccc1CN1CCSCC1	0.34	-9	63*	i	2	1
O=C(NCc1ccco1)C1CCN(C(=O)c2cc3sccc3n2Cc2ccc(Cl)cc2)CC1	-0.061	/	65*	i	3	56
O=C(Nc1ccc(F)cc1)Nc1ccccc1F	0.72	-1	1	i	5	-3
O=C(N/N=C\c1ccc(-c2ccccc2[N+](=O)[O-])o1)C1COc2ccccc2O1 (stereo unspecified)	0.31	2	52*	i	7	37
